In ChEMBL document CHEMBL1629486, “Antimicrobial, antitumor and 5α-reductase inhibitor activities of some hydrazonoyl substituted pyrimidinones” (Eur J Med Chem, 2010):

Assays:
Type in all cases: functional
[1] = system: SK-MEL-2; assay: Growth inhibition of human SK-MEL-2 cells assessed as cell growth at 1 M after 48 hrs by sulforhodamine B assay; parameters: scale not given: the % may be the effect or the level left
How it was run: (§1)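 NCI 60-cell panel screen, single dose (1.0 M as printed). Cells grown in RPMI 1640 with 5% fetal bovine serum and 2 mM L-glutamine, seeded at 5000–40,000 cells/well, preincubated 24 h at 37 °C in 5% CO2 at 100% humidity, then exposed to compound for 48 h. Sulforhodamine B staining read-out. Result given as growth percent: 100 = no inhibition, 0 = no net growth, negative = lethality.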

[2] = system: OVCAR-4; assay: Growth inhibition of human OVCAR4 cells assessed as cell growth at 1 M after 48 hrs by sulforhodamine B assay; parameters: scale not given: the % may be the effect or the level left
How it was run: (§2)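 NCI 60-cell screen at a single high dose. Cells are grown in RPMI 1640 with 5% FBS and 2 mM L-glutamine, then plated at 5000–40,000 cells/well and held 24 h at 37 °C in 5% CO2 at 100% humidity. Drug is then added and plates are incubated another 48 h, with SRB staining as read-out. Results are given as growth percent (100 = no inhibition, 0 = no net growth, negative = lethality).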

[3] = system: Staphylococcus aureus; assay: Antimicrobial activity against Staphylococcus aureus at 1 to 5 ug/ml by agar well diffusion method
How it was run: (§3)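 Agar well diffusion against bacteria and fungi. Inhibition zone is scored beyond the control: ++ 0.6–1.0 cm, + 0.1–0.5 cm, 0 no inhibition.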

[4] = system: MDA-MB-231; assay: Growth inhibition of human MDA-MB-231 cells assessed as cell growth at 1 M after 48 hrs by sulforhodamine B assay; parameters: scale not given: the % may be the effect or the level left; how it was run: as §2
[5] = system: SR; assay: Growth inhibition of human SR cells assessed as cell growth at 1 M after 48 hrs by sulforhodamine B assay; parameters: scale not given: the % may be the effect or the level left; how it was run: as §1
[6] = system: T47D; assay: Growth inhibition of human T47D cells assessed as cell growth at 1 M after 48 hrs by sulforhodamine B assay; parameters: scale not given: the % may be the effect or the level left; how it was run: as §1
[7] = system: K562; assay: Growth inhibition of human K562 cells assessed as cell growth at 1 M after 48 hrs by sulforhodamine B assay; parameters: scale not given: the % may be the effect or the level left; how it was run: as §2
[8] = system: IGROV-1; assay: Growth inhibition of human IGROV1 cells assessed as cell growth at 1 M after 48 hrs by sulforhodamine B assay; parameters: scale not given: the % may be the effect or the level left; how it was run: as §2
[9] = system: NCI-H226; assay: Growth inhibition of human NCI-H226 cells assessed as cell growth at 1 M after 48 hrs by sulforhodamine B assay; parameters: scale not given: the % may be the effect or the level left; how it was run: as §2
[10] = system: A549; assay: Growth inhibition of human A549 cells assessed as cell growth at 1 M after 48 hrs by sulforhodamine B assay; parameters: scale not given: the % may be the effect or the level left; how it was run: as §2
[11] = system: Escherichia coli; assay: Antimicrobial activity against Escherichia coli at 1 to 5 ug/ml by agar well diffusion method; how it was run: as §3
[12] = system: SW-620; assay: Growth inhibition of human SW620 cells assessed as cell growth at 1 M after 48 hrs by sulforhodamine B assay; parameters: scale not given: the % may be the effect or the level left; how it was run: as §1
[13] = system: RXF 393; assay: Growth inhibition of human RXF393 cells assessed as cell growth at 1 M after 48 hrs by sulforhodamine B assay; parameters: scale not given: the % may be the effect or the level left; how it was run: as §1
[14] = system: M14; assay: Growth inhibition of human M14 cells assessed as cell growth at 1 M after 48 hrs by sulforhodamine B assay; parameters: scale not given: the % may be the effect or the level left; how it was run: as §2
[15] = system: NCI-H23; assay: Growth inhibition of human NCI-H23 cells assessed as cell growth at 1 M after 48 hrs by sulforhodamine B assay; parameters: scale not given: the % may be the effect or the level left; how it was run: as §2
[16] = system: HOP-62; assay: Growth inhibition of human HOP62 cells assessed as cell growth at 1 M after 48 hrs by sulforhodamine B assay; parameters: scale not given: the % may be the effect or the level left; how it was run: as §2
[17] = system: CAKI-1; assay: Growth inhibition of human Caki1 cells assessed as cell growth at 1 M after 48 hrs by sulforhodamine B assay; parameters: scale not given: the % may be the effect or the level left; how it was run: as §2
[18] = system: SN12C; assay: Growth inhibition of human SN12C cells assessed as cell growth at 1 M after 48 hrs by sulforhodamine B assay; parameters: scale not given: the % may be the effect or the level left; how it was run: as §1
[19] = system: UACC-257; assay: Growth inhibition of human UACC257 cells assessed as cell growth at 1 M after 48 hrs by sulforhodamine B assay; parameters: scale not given: the % may be the effect or the level left; how it was run: as §1
[20] = system: HL-60(TB); assay: Growth inhibition of human HL-60(TB) cells assessed as cell growth at 1 M after 48 hrs by sulforhodamine B assay; parameters: scale not given: the % may be the effect or the level left
How it was run: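 NCI 60-cell panel, single-dose screen. Cells grown in RPMI 1640 with 5% fetal bovine serum and 2 mM L-glutamine, seeded at 5000–40,000 cells/well and preincubated 24 h at 37 °C in 5% CO2 before drug. Exposure 48 h, then sulforhodamine B staining. Read-out is growth percent: 100 = no inhibition, 0 = no net growth, negative = lethality.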

[21] = system: UACC-62; assay: Growth inhibition of human UACC62 cells assessed as cell growth at 1 M after 48 hrs by sulforhodamine B assay; parameters: scale not given: the % may be the effect or the level left; how it was run: as §1
[22] = system: Malme-3M; assay: Growth inhibition of human MALME-3M cells assessed as cell growth at 1 M after 48 hrs by sulforhodamine B assay; parameters: scale not given: the % may be the effect or the level left; how it was run: as §2
[23] = system: PC-3; assay: Growth inhibition of human PC3 cells assessed as cell growth at 1 M after 48 hrs by sulforhodamine B assay; parameters: scale not given: the % may be the effect or the level left; how it was run: as §2
[24] = system: OVCAR-5; assay: Growth inhibition of human OVCAR5 cells assessed as cell growth at 1 M after 48 hrs by sulforhodamine B assay; parameters: scale not given: the % may be the effect or the level left; how it was run: as §2
[25] = system: Pseudomonas aeruginosa; assay: Antimicrobial activity against Pseudomonas aeruginosa at 1 to 5 ug/ml by agar well diffusion method; how it was run: as §3
[26] = Growth inhibition of human Hs 578T cells assessed as cell growth at 1 M after 48 hrs by sulforhodamine B assay; parameters: scale not given: the % may be the effect or the level left; how it was run: as §2
[27] = system: ACHN; assay: Growth inhibition of human ACHN cells assessed as cell growth at 1 M after 48 hrs by sulforhodamine B assay; parameters: scale not given: the % may be the effect or the level left; how it was run: as §2
[28] = system: OVCAR-8; assay: Growth inhibition of human OVCAR8 cells assessed as cell growth at 1 M after 48 hrs by sulforhodamine B assay; parameters: scale not given: the % may be the effect or the level left; how it was run: as §2
[29] = system: MDA-MB-435; assay: Growth inhibition of human MDA-MB-435 cells assessed as cell growth at 1 M after 48 hrs by sulforhodamine B assay; parameters: scale not given: the % may be the effect or the level left; how it was run: as §2
[30] = system: CCRF-CEM; assay: Growth inhibition of human CCRF-CEM cells assessed as cell growth at 1 M after 48 hrs by sulforhodamine B assay; parameters: scale not given: the % may be the effect or the level left; how it was run: as §2
[31] = system: SF-268; assay: Growth inhibition of human SF268 cells assessed as cell growth at 1 M after 48 hrs by sulforhodamine B assay; parameters: scale not given: the % may be the effect or the level left; how it was run: as §1
[32] = system: UO-31; assay: Growth inhibition of human UO31 cells assessed as cell growth at 1 M after 48 hrs by sulforhodamine B assay; parameters: scale not given: the % may be the effect or the level left; how it was run: as §1
[33] = system: MDA-MB-468; assay: Growth inhibition of human MDA-MB-468 cells assessed as cell growth at 1 M after 48 hrs by sulforhodamine B assay; parameters: scale not given: the % may be the effect or the level left; how it was run: as §2
[34] = system: NCI-H522; assay: Growth inhibition of human NCI-H522 cells assessed as cell growth at 1 M after 48 hrs by sulforhodamine B assay; parameters: scale not given: the % may be the effect or the level left; how it was run: as §2

Row | Compound | Activity [1] [%] | Activity [2] [%] | diameter of the inhibition zone (DIZ) [3] [cm] | Activity [4] [%] | Activity [6] [%] | Activity [7] [%] | Activity [8] [%] | Activity [9] [%] | Activity [10] [%] | diameter of the inhibition zone (DIZ) [11] [cm] | Activity [12] [%] | Activity [13] [%] | Activity [14] [%] | Activity [15] [%] | Activity [16] [%] | Activity [17] [%] | Activity [18] [%] | Activity [20] [%] | Activity [21] [%] | Activity [22] [%] | further results
1 | Cc1ccc(N/N=C(\C(=O)c2ccc(Cl)cc2)c2nc(C)cc(=O)[nH]2)cc1 | 95.33 | 116.35 | 0 | 95.9 | 88.32 | 91.74 | 7.59 | 107.41 | 100.03 | 0.6 | 93.7 | 40.73 | 82.73 | 111.33 | 94.24 | 112.71 | 99.97 | 108.59 | 90.8 | 126.09 | Activity [5]: 84.35%; Activity [19]: 104.52%; Activity [23]: 95.01%; Activity [24]: 121.85%; diameter of the inhibition zone (DIZ) [25]: 0 cm; Activity [26]: 99.88%; Activity [27]: 99.08%; Activity [28]: 100.7%; Activity [29]: 123.17%; Activity [30]: -15.08%; Activity [31]: 107.28%
2 | Cc1cc(=O)[nH]c(/C(=N/Nc2ccccc2)C(=O)c2ccc(Cl)cc2)n1 | 102.42 | 110.81 | 0 | 101.67 | 77.02 | 52.73 | 17.65 | 108.67 | 92.54 | 0.6 | 94.56 | 28.48 | 97.08 | 105.18 | 104.07 | 103.86 | 93.24 | 50.74 | 91.99 | 113.86 | Activity [23]: 92.58%; Activity [24]: 117.08%; diameter of the inhibition zone (DIZ) [25]: 0 cm; Activity [32]: 116.06%; Activity [26]: 83.59%; Activity [27]: 110.63%; Activity [28]: 92.85%; Activity [29]: 107.78%; Activity [30]: 66.03%; Activity [31]: 117.24%
3 | CC(=O)c1ccc(N/N=C(\C(=O)c2ccc(Cl)cc2)c2nc(C)cc(=O)[nH]2)cc1 | 99.06 | 99.2 | 0 | 85.96 | 75.56 | 87.61 | 94.2 | 111 | 94.61 | 0 | 98.45 | 94.35 | 88.06 | 86.1 | 116.72 | 95 | 95.54 | 115.14 | 80.29 | 110.47 | Activity [5]: 62.16%; Activity [33]: 94.65%; Activity [19]: 99.94%; Activity [23]: 90.5%; Activity [24]: 91.69%; diameter of the inhibition zone (DIZ) [25]: 0 cm; Activity [32]: 75.87%; Activity [26]: 90.12%; Activity [27]: 90.63%; Activity [28]: 92.95%; Activity [29]: 95.8%; Activity [34]: 84.76%; Activity [31]: 95.91%
